Measured values published in ChEMBL document CHEMBL1134405 (J Med Chem, 2001).
Active and inactive are the calls of the source. The calls are words filed in the database; no cut-off is given here. Peptide text beside a SMILES is read from it.

Assays:
[1] = A dose-response plot was obtained by determining the response when the concentration of glucagon was varied while the concentration was kept same.
[2] = molecular target: Glucagon receptor (Rattus norvegicus) (UniProt P30082); experiment: Relative binding by measuring competition for glucagon receptor between [125]glucagon and the compound.
Glucagon receptor (Rattus norvegicus), sequence (P30082 whole entry): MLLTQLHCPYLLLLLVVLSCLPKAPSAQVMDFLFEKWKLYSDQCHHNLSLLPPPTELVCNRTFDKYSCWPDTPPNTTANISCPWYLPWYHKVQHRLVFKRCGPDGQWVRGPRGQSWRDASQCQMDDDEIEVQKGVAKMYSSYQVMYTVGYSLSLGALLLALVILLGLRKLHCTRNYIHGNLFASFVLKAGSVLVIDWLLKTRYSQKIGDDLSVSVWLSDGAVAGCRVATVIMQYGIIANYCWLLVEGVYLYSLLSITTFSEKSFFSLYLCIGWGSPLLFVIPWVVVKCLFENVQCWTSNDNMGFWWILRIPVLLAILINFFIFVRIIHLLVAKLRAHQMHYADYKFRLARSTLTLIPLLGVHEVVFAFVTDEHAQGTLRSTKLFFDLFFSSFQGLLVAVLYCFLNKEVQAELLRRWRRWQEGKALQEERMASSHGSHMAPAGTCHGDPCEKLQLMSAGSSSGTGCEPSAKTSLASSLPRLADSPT
Method in brief: (§1)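 Incubation 10 min at 30 °C, then ice cooling and filtration on 0.45 μm cellulose acetate, gamma counting. Nonspecific binding taken with 1024 nM unlabeled peptide and subtracted. Read as % inhibition of specific binding. Triplicates, repeated twice.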

[3] = molecular target: T1, Adenylate cyclase (Rattus norvegicus) (UniProt D4A3N4+P26770+Q04400+P26769+Q03343+P40146+Q8CFM9+P21932); experiment: Maximum stimulation of adenylate cyclase.; type: protein assay
[4] = molecular target: T1, Adenylate cyclase (Rattus norvegicus); experiment: Adenylate cyclase stimulation; Inactive up to 100 uM.; type: protein assay
Glucagon receptor = Glucagon receptor (Rattus norvegicus, UniProt P30082); experiment: IC50 value was expressed as inhibition of [125]glucagon specific binding.; method in brief: as §1
Glucagon receptor, sequence (P30082 whole entry): as above

| Molecule | Relative binding [2] | Max stimulation [3] | IA [4] | IC50 (Glucagon receptor) | pA2 [1] |
| --- | --- | --- | --- | --- | --- |
| Ac-YSKYLDSRRAQDFVQWLMNT-NH2 [listing 1 of 2 here] |  |  |  |  | 7.44 |
| CC(=O)N[C@@H]1CSSC[C@H](C(N)=O)NC(=O)[C@@H](Cc2ccc(O)cc2)NC(=O)[C@H](CCCCN)NC(=O)[C@@H](CO)NC(=O)[C@H](Cc2ccc(O)cc2)NC1=O | 0% | 0% | Inactive up to 100 uM |  |  |
| CSCC[C@H](NC(=O)[C@H](CC(C)C)NC(=O)[C@H](Cc1c[nH]c2ccccc12)NC(=O)[C@H](CCC(N)=O)NC(=O)[C@@H](NC(=O)[C@H](Cc1ccccc1)NC(=O)[C@H](CC(=O)O)NC(=O)[C@H](CCC(N)=O)NC(=O)[C@H](C)NC(=O)[C@H](CCCN=C(N)N)NC(=O)[C@H](CCCN=C(N)N)NC(=O)[C@H](CO)NC(=O)[C@H](CC(=O)O)NC(=O)[C@H](CC(C)C)NC(=O)[C@H](Cc1ccc(O)cc1)NC(=O)[C@H](CCCCN)NC(=O)[C@H](CO)NC(=O)[C@H](Cc1ccc(O)cc1)NC(=O)CCCc1ccccc1)C(C)C)C(=O)N[C@@H](CC(N)=O)C(=O)N[C@H](C(N)=O)[C@@H](C)O (HELM PEPTIDE1{[O=C(CCCc1ccccc1)[*:2]].Y.S.K.Y.L.D.S.R.R.A.Q.D.F.V.Q.W.L.M.N.T.[am]}$$$$V2.0) |  |  |  |  | 7.38 |
| CC(=O)N[C@@H](Cc1ccccc1)C(=O)N[C@H](C(=O)N[C@@H](CO)C(=O)N[C@H]1CSSC[C@@H](C(=O)N[C@@H](CC(=O)O)C(N)=O)NC(=O)[C@H](Cc2ccc(O)cc2)NC(=O)[C@H](CCCCN)NC(=O)[C@H](CO)NC(=O)[C@H](Cc2ccc(O)cc2)NC1=O)[C@@H](C)O (HELM PEPTIDE1{[ac].F.T.S.C.Y.S.K.Y.C.D.[am]}$PEPTIDE1,PEPTIDE1,5:R3-10:R3$$$V2.0) | 43% | 0% | Inactive up to 100 uM |  |  |
| CSCC[C@H](NC(=O)[C@H](CC(C)C)NC(=O)[C@H](Cc1c[nH]c2ccccc12)NC(=O)[C@H](CCC(N)=O)NC(=O)[C@@H](NC(=O)[C@H](Cc1ccccc1)NC(=O)[C@H](CC(=O)O)NC(=O)[C@H](CCC(N)=O)NC(=O)[C@H](C)NC(=O)[C@H](CCCNC(=N)N)NC(=O)[C@H](CCCNC(=N)N)NC(=O)[C@H](CO)NC(=O)[C@H](CC(=O)O)NC(=O)[C@H](CC(C)C)NC(=O)[C@H](Cc1ccc(O)cc1)NC(=O)[C@H](CCCCN)NC(=O)[C@H](CO)NC(=O)[C@H](Cc1ccc(O)cc1)NC(=O)CCCCCc1ccccc1)C(C)C)C(=O)N[C@@H](CC(N)=O)C(=O)N[C@H](C(N)=O)[C@@H](C)O (HELM PEPTIDE1{[O=C(CCCCCc1ccccc1)[*:2]].Y.S.K.Y.L.D.S.R.R.A.Q.D.F.V.Q.W.L.M.N.T.[am]}$$$$V2.0) |  |  |  | 131 nM |  |
| CSCC[C@H](NC(=O)[C@H](CC(C)C)NC(=O)[C@H](Cc1c[nH]c2ccccc12)NC(=O)[C@H](CCC(N)=O)NC(=O)[C@@H](NC(=O)[C@H](Cc1ccccc1)NC(=O)[C@H](CC(=O)O)NC(=O)[C@H](CCC(N)=O)NC(=O)[C@H](C)NC(=O)[C@H](CCCN=C(N)N)NC(=O)[C@H](CCCN=C(N)N)NC(=O)[C@H](CO)NC(=O)[C@H](CC(=O)O)NC(=O)[C@H](CC(C)C)NC(=O)[C@H](Cc1ccc(O)cc1)NC(=O)[C@H](CCCCN)NC(=O)[C@H](CO)NC(=O)[C@H](Cc1ccc(O)cc1)NC(=O)CCCCCc1ccccc1)C(C)C)C(=O)N[C@@H](CC(N)=O)C(=O)N[C@H](C(N)=O)[C@@H](C)O (HELM PEPTIDE1{[O=C(CCCCCc1ccccc1)[*:2]].Y.S.K.Y.L.D.S.R.R.A.Q.D.F.V.Q.W.L.M.N.T.[am]}$$$$V2.0) |  |  |  |  | 7.37 |
| CSCC[C@H](NC(=O)[C@H](CC(C)C)NC(=O)[C@H](Cc1c[nH]c2ccccc12)NC(=O)[C@H](CCC(N)=O)NC(=O)[C@@H](NC(=O)[C@H](Cc1ccccc1)NC(=O)[C@H](CC(=O)O)NC(=O)[C@H](CCC(N)=O)NC(=O)[C@H](C)NC(=O)[C@H](CCCNC(=N)N)NC(=O)[C@H](CCCNC(=N)N)NC(=O)[C@H](CO)NC(=O)[C@H](CC(=O)O)NC(=O)[C@H](CC(C)C)NC(=O)[C@H](Cc1ccc(O)cc1)NC(=O)[C@H](CCCCN)NC(=O)[C@H](CO)NC(=O)[C@H](Cc1ccc(O)cc1)NC(=O)CCCc1ccccc1)C(C)C)C(=O)N[C@@H](CC(N)=O)C(=O)N[C@H](C(N)=O)[C@@H](C)O (HELM PEPTIDE1{[O=C(CCCc1ccccc1)[*:2]].Y.S.K.Y.L.D.S.R.R.A.Q.D.F.V.Q.W.L.M.N.T.[am]}$$$$V2.0) |  |  |  | 21.2 nM |  |
| CC(=O)N[C@@H](CS)C(=O)N[C@@H](Cc1ccc(O)cc1)C(=O)N[C@@H](CO)C(=O)N[C@@H](CCCCN)C(=O)N[C@@H](Cc1ccc(O)cc1)C(=O)N[C@@H](CS)C(N)=O (Ac-CYSKYC-NH2) | 0% | 0% | Inactive up to 100 uM |  |  |
| CSCC[C@H](NC(=O)[C@H](CC(C)C)NC(=O)[C@H](Cc1c[nH]c2ccccc12)NC(=O)[C@H](CCC(N)=O)NC(=O)[C@@H](NC(=O)[C@H](Cc1ccccc1)NC(=O)[C@H](CC(=O)O)NC(=O)[C@H](CCC(N)=O)NC(=O)[C@H](C)NC(=O)[C@H](CCCNC(=N)N)NC(=O)[C@H](CCCNC(=N)N)NC(C)=O)C(C)C)C(=O)N[C@@H](CC(N)=O)C(=O)N[C@H](C(N)=O)[C@@H](C)O |  |  |  | 2300 nM |  |

Further lines, with some results ahead:

| Relative binding [2] | Max stimulation [3] | IA [4] | IC50 (Glucagon receptor) | Molecule | pA2 [1] |
| --- | --- | --- | --- | --- | --- |
| 32% | 0% | Inactive up to 100 uM |  | CC(=O)N[C@@H](Cc1ccccc1)C(=O)N[C@H](C(=O)N[C@@H](CO)C(=O)N[C@@H](CS)C(=O)N[C@@H](Cc1ccc(O)cc1)C(=O)N[C@@H](CO)C(=O)N[C@@H](CCCCN)C(=O)N[C@@H](Cc1ccc(O)cc1)C(=O)N[C@@H](CS)C(=O)N[C@@H](CC(=O)O)C(N)=O)[C@@H](C)O (Ac-FTSCYSKYCD-NH2) |  |
| 30% | 0% | Inactive up to 100 uM |  | CC(=O)N[C@@H](Cc1ccccc1)C(=O)N[C@H]1CSSC[C@@H](C(=O)N[C@@H](Cc2ccc(O)cc2)C(=O)N[C@@H](CC(C)C)C(=O)N[C@@H](CC(=O)O)C(N)=O)NC(=O)[C@H](CO)NC(=O)[C@H](Cc2ccc(O)cc2)NC(=O)[C@H](CC(=O)O)NC(=O)[C@H](CO)NC1=O (HELM PEPTIDE1{[ac].F.C.S.D.Y.S.C.Y.L.D.[am]}$PEPTIDE1,PEPTIDE1,3:R3-8:R3$$$V2.0) |  |
| 0.065% | 0% | Inactive up to 100 uM |  | CSCC[C@H](NC(=O)[C@H](CC(C)C)NC(=O)[C@H](Cc1c[nH]c2ccccc12)NC(=O)[C@H](CCC(N)=O)NC(=O)[C@@H](NC(=O)[C@H](Cc1ccccc1)NC(=O)[C@H](CC(=O)O)NC(=O)[C@H](CCC(N)=O)NC(=O)[C@H](C)NC(=O)[C@H](CCCN=C(N)N)NC(=O)[C@H](CCCN=C(N)N)NC(C)=O)C(C)C)C(=O)N[C@@H](CC(N)=O)C(=O)N[C@H](C(N)=O)[C@@H](C)O |  |
|  |  |  | 60 nM | Ac-YSKYLDSRRAQDFVQWLMNT-NH2 [listing 2 of 2 here] |  |
| 30% | 0% | Inactive up to 100 uM |  | CC(=O)N[C@@H](Cc1ccccc1)C(=O)N[C@@H](CS)C(=O)N[C@@H](CO)C(=O)N[C@@H](CC(=O)O)C(=O)N[C@@H](Cc1ccc(O)cc1)C(=O)N[C@@H](CS)C(=O)N[C@@H](CCCCN)C(=O)N[C@@H](Cc1ccc(O)cc1)C(=O)N[C@@H](CC(C)C)C(N)=O (Ac-FCSDYCKYL-NH2) |  |
| 62% | 0% | Inactive up to 100 uM |  | CC(=O)N[C@@H](Cc1ccccc1)C(=O)N[C@H]1CSSC[C@@H](C(=O)N[C@@H](CCCCN)C(=O)N[C@@H](Cc2ccc(O)cc2)C(=O)N[C@@H](CC(C)C)C(N)=O)NC(=O)[C@H](Cc2ccc(O)cc2)NC(=O)[C@H](CC(=O)O)NC(=O)[C@H](CO)NC1=O (HELM PEPTIDE1{[ac].F.C.S.D.Y.C.K.Y.L.[am]}$PEPTIDE1,PEPTIDE1,3:R3-7:R3$$$V2.0) |  |
| 56% | 0% | Inactive up to 100 uM |  | CC(=O)N[C@@H](Cc1ccccc1)C(=O)N[C@@H](CS)C(=O)N[C@@H](CO)C(=O)N[C@@H](CC(=O)O)C(=O)N[C@@H](Cc1ccc(O)cc1)C(=O)N[C@@H](CO)C(=O)N[C@@H](CS)C(=O)N[C@@H](Cc1ccc(O)cc1)C(=O)N[C@@H](CC(C)C)C(=O)N[C@@H](CC(=O)O)C(N)=O (Ac-FCSDYSCYLD-NH2) |  |
| 24% | 0% | Inactive up to 100 uM |  | CC(=O)N[C@@H](Cc1ccccc1)C(=O)N[C@@H](CS)C(=O)N[C@@H](CO)C(=O)N[C@@H](CC(=O)O)C(=O)N[C@@H](Cc1ccc(O)cc1)C(=O)N[C@@H](CO)C(=O)N[C@@H](CS)C(=O)N[C@@H](Cc1ccc(O)cc1)C(=O)N[C@@H](CC(C)C)C(N)=O (Ac-FCSDYSCYL-NH2) |  |
| 24% | 0% | Inactive up to 100 uM |  | CC(=O)N[C@@H](Cc1ccccc1)C(=O)N[C@H]1CSSC[C@@H](C(=O)N[C@@H](Cc2ccc(O)cc2)C(=O)N[C@@H](CC(C)C)C(N)=O)NC(=O)[C@H](CO)NC(=O)[C@H](Cc2ccc(O)cc2)NC(=O)[C@H](CC(=O)O)NC(=O)[C@H](CO)NC1=O (HELM PEPTIDE1{[ac].F.C.S.D.Y.S.C.Y.L.[am]}$PEPTIDE1,PEPTIDE1,3:R3-8:R3$$$V2.0) |  |
|  |  |  | 800 nM | CSCC[C@H](NC(=O)[C@H](CC(C)C)NC(=O)[C@H](Cc1c[nH]c2ccccc12)NC(=O)[C@H](CCC(N)=O)NC(=O)[C@@H](NC(=O)[C@H](Cc1ccccc1)NC(=O)[C@H](CC(=O)O)NC(=O)[C@H](CCC(N)=O)NC(=O)[C@H](C)NC(=O)[C@H](CCCNC(=N)N)NC(=O)[C@H](CCCNC(=N)N)NC(=O)[C@H](CO)NC(=O)[C@H](CC(=O)O)NC(=O)[C@H](CC(C)C)NC(=O)[C@H](Cc1ccc2ccccc2c1)NC(=O)[C@H](CCCCN)NC(=O)[C@H](CO)NC(=O)[C@H](Cc1ccc2ccccc2c1)NC(C)=O)C(C)C)C(=O)N[C@@H](CC(N)=O)C(=O)N[C@H](C(N)=O)[C@@H](C)O (HELM PEPTIDE1{[ac].[O=C([C@H](Cc1ccc2ccccc2c1)N[*:1])[*:2]].S.K.[O=C([C@H](Cc1ccc2ccccc2c1)N[*:1])[*:2]].L.D.S.R.R.A.Q.D.F.V.Q.W.L.M.N.T.[am]}$$$$V2.0) |  |
